Measured values collected from several papers.
Target: Rho-associated protein kinase 1 (ROCK1, Homo sapiens, UniProt Q13464)

SMILES | read-out | mode | technique | cell line | concentration | endpoint | value
C[C@@H](N)[C@H]1CC[C@H](C(=O)Nc2ccncc2)CC1 | cell-free assay |  |  |  | 0.5 µM | remaining signal | 31.5%
CNC(=O)c1cc(Oc2ccc(NC(=O)Nc3ccc(Cl)c(C(F)(F)F)c3)cc2)ccn1 | enzyme activity | inhibitor |  |  | 0.3 µM | inhibition | 0%
CCS(=O)(=O)c1cc2cc(C[C@](O)(CC(C)(C)c3ccc(F)cc3C(N)=O)C(F)(F)F)[nH]c2cn1 | cell-free assay |  | competition with immobilised ligand |  | 1 µM | remaining binding | 84%
Cc1ccc(NC(=O)c2ccc(C)c(C(F)(F)F)c2)cc1C#Cc1nn(C2CCC(O)CC2)c2ncnc(N)c12 (stereo not drawn) | cell-free assay |  |  |  | 10 µM | remaining signal | 126%
Cc1ccc(C(=O)Nc2ccc(CN3CCN(C)CC3)c(C(F)(F)F)c2)cc1C#Cc1cnc2cccnn12 | enzyme activity | inhibitor |  |  | 23.5 nM | remaining activity | 79%
CN(c1ccnc(CNc2nc(Nc3ccc4c(c3)CC(=O)N4)ncc2C(F)(F)F)n1)S(C)(=O)=O | cell-free assay |  | competition with immobilised ligand |  | 1 µM | remaining binding | 49%
CCN(CC)c1ccc(C2=NNC(=O)CC2C)cc1[N+](=O)[O-] (stereo not drawn) | enzyme activity | inhibitor |  |  | 10 µM | remaining activity | 109%
C=CC(=O)Nc1cc(Nc2nccc(Nc3cc(Cl)c(F)cc3C(C)(C)O)n2)c(OC)cc1N1CC[C@@H](N(C)C)C1 | enzyme activity | inhibitor |  |  | 1 µM | inhibition | 0%
COc1cc2ncnc(Nc3ccc(Oc4ccccc4)cc3C)c2cc1OC | enzyme activity | inhibitor |  |  | 1 µM | inhibition | 1%
CN(C)C1CCN(CC#Cc2nn(C3CCCC3)c3nc(NCc4ccccc4)ncc23)C1 (stereo not drawn) | enzyme activity | inhibitor | FRET |  | 0.1 µM | inhibition | -5%
c1ccc(N2CCN(Cc3nc4ccccc4[nH]3)CC2)nc1 | binding |  | competition with immobilised ligand |  | 1 µM | remaining binding | 100%
N#CCCc1ccc2c(c1)-c1[nH]c3ccc([N+](=O)[O-])cc3c1CC(=O)N2 | cell-free assay |  |  |  | 0.5 µM | remaining signal | 38.9%
CN1CCN(c2cnc3c(C4CCN(C(=O)c5ccc(OC(F)(F)F)cc5N)CC4)ncnc3c2)CC1 | cell-free assay |  | competition with immobilised ligand |  | 1 µM | remaining binding | 100%
CCCS(=O)(=O)Nc1ccc(F)c(C(=O)c2c[nH]c3ncc(-c4ccc(Cl)cc4)cc23)c1F | enzyme activity | inhibitor |  |  | 1 µM | inhibition | < 10%
Cn1cncc1C1=CN(c2ncnc3[nH]cnc23)CCS1 | enzyme activity | inhibitor | radiometric |  | 50 nM | inhibition | 27%
CC/C(=N\NC(=O)C(C)Nc1ccccc1)c1ccc(O)c(C)c1O (stereo not drawn) | enzyme activity | inhibitor |  |  | 0.1 µM | inhibition | 18.5%
CNc1cc(Oc2cc(C(=O)Nc3cc(N4CCN(C)CC4)cc(C(F)(F)F)c3)ccc2C)ncn1 | target engagement in cells | inhibitor | chemoproteomics | Huh-7 | 1 µM | inhibition | -28.8%
COc1cc(-c2cn(C3CCc4ccccc4N(CC(F)(F)F)C3=O)nn2)ccc1-n1ccc(C)n1 (stereo not drawn) | cell-free assay |  | competition with immobilised ligand |  | 1 µM | remaining binding | 100%
Cc1sc(C(=O)NC2COC2)cc1-n1cc(NC(=O)Nc2c(F)cccc2Cl)cn1 | enzyme activity | inhibitor |  |  | 10 µM | remaining activity | 96.8%
CSc1nc(C)c(-c2ccnc(Nc3ccc(N4CCOCC4)cc3)c2)[nH]1 | enzyme activity | inhibitor |  |  | 10 µM | inhibition | -4.2%
CN(C)c1ncnc(-c2ccc3nc(Nc4cc(CN5CCN(C(=O)CC(F)(F)F)CC5)ccn4)[nH]c3c2)c1Cl | cell-free assay |  | competition with immobilised ligand |  | 1 µM | remaining binding | 100%
Cc1ccc(Nc2nccc(N(C)c3ccc4c(C)n(C)nc4c3)n2)cc1S(N)(=O)=O | enzyme activity | inhibitor |  |  | 0.3 µM | inhibition | -1%
O=c1nc(-c2ccccn2)sc2ccccc12 | binding |  | competition with immobilised ligand |  | 1 µM | remaining binding | 100%
O=C(Nc1cnn(-c2csc(C(=O)NC3COC3)c2)c1)Nc1c(F)cccc1Cl | enzyme activity | inhibitor |  |  | 5 µM | remaining activity | 78.2%
CCN(CC)CCNC(=O)c1c(C)[nH]c(/C=C2\C(=O)Nc3ccc(F)cc32)c1C | enzyme activity | inhibitor |  |  | 10 µM | inhibition | 26%
c1ccc(CNc2nc(N3CCOc4ccccc43)nc3c2CCCC3)cc1 | target engagement in cells | inhibitor | chemoproteomics |  | 20 mM | inhibition | 3.9%
CC(C)(C)c1nc(-c2cccc(NS(=O)(=O)c3c(F)cccc3F)c2F)c(-c2ccnc(N)n2)s1 | enzyme activity | inhibitor | radiometric |  | 1 µM | remaining activity | 104%
CC(C)(O)[C@H]1CC[C@H](Nc2ccc3ncc(-c4cccc(C(F)(F)F)c4)n3n2)CC1 | enzyme activity | inhibitor |  |  | 1 µM | remaining activity | 94%
CN(C)CC#Cc1ccc(OCCCc2sc(N3CCc4cccc(C(=O)Nc5nc6ccccc6s5)c4C3)nc2C(=O)O)c(F)c1 | cell-free assay |  | competition with immobilised ligand |  | 1 µM | remaining binding | 100%
O=S(=O)(c1cccc2cnccc12)N1CCCNCC1 | cell-free assay |  |  |  | 0.5 µM | remaining signal | 60.2%
